# Measurements reported in ChEMBL document CHEMBL3860034, “Development of Potent and Selective S. aureus Sortase A Inhibitors Based on Peptide Macrocycles” (ACS Med Chem Lett, 2016).
# *1 amine or outer side, *2 acyl side, *3 side chain or, on linkers, in order; H or OH if unused. Where a SMILES comes first, the peptide text is derived from it. Bridges are numbered along the chain shown (N, C = ends). TBMB = c1c(C[*:1])cc(C[*:3])cc1C[*:2]; mXylylene = c1cc(C[*:1])cc(C[*:2])c1
# Target: T1, Sortase A (Staphylococcus aureus, UniProt Q9S446)
# T1 sequence (Q9S446 whole entry): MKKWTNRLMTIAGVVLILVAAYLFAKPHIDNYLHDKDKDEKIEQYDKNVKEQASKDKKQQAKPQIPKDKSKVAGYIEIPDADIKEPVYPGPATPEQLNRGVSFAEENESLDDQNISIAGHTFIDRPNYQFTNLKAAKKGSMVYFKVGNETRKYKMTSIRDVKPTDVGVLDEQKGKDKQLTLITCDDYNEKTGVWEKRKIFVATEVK
# Experiment: Inhibition of Staphylococcus aureus His6-biotinylated SrtA expressed in Escherichia coli XL1-blue using Dabcyl-LPETG-Edans as substrate assessed as residual activity by fluorescence assay
# In short: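 (His)6-SrtA26−206 from E. coli XL1-blue, purified by Ni affinity and gel filtration. Enzyme at 2.5 μM incubated with varied peptide concentrations (up to 300 μM). Residual activity measured with 20 μM Dabcyl-LPETG-Edans and 200 μM triglycine in 50 mM Tris-Cl pH 7.4, 150 mM NaCl, 5 mM CaCl2, 0.1% BSA, 37 °C. Fluorescence read at ex 350/em 480 nm. Ki from Supporting Information equations; at least three measurements.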
row,Compound,Ki [µM]
1,CC[C@H](C)[C@@H]1NC(=O)[C@H](CO)NC(=O)[C@@H](NC(=O)[C@H](C)N)CSCc2cc3cc(c2)CSC[C@H](NC(=O)[C@@H]2CCCN2C(=O)[C@@H]2CCCN2C(=O)[C@H](CC(C)C)NC1=O)C(=O)N[C@@H](CC(N)=O)C(=O)N1CCC[C@H]1C(=O)N1CCC[C@H]1C(=O)N[C@@H](CCC(N)=O)C(=O)N[C@H](C(=O)NCC(N)=O)CSC3,11.1
2,CC(C)C[C@@H]1NC(=O)[C@H](CCC(N)=O)NC(=O)[C@H](CCCNC(=N)N)NC(=O)[C@H](NC(=O)[C@H](C)N)CSCc2cc3cc(c2)CSC[C@H](C(=O)NCC(N)=O)NC(=O)[C@H](C(C)C)NC(=O)[C@H](Cc2ccc(O)cc2)NC(=O)[C@H](CCC(=O)O)NC(=O)[C@H](C)NC(=O)[C@H](CSC3)NC(=O)[C@@H]2CCCN2C(=O)[C@@H]2CCCN2C1=O,45.5
3,CC[C@H](C)[C@@H]1NC(=O)[C@H](CO)NC(=O)[C@@H](NC(=O)[C@H](C)N)CSCc2cc3cc(c2)CSC[C@H](NC(=O)[C@@H]2CCCN2C(=O)[C@@H]2CCCN2C(=O)[C@H](CC(C)C)NC1=O)C(=O)N[C@H](CC(N)=O)C(=O)N1CCC[C@H]1C(=O)N1CCC[C@H]1C(=O)N[C@@H](CCC(N)=O)C(=O)N[C@H](C(=O)NCC(N)=O)CSC3,11.1
4,CC[C@H](C)[C@@H]1NC(=O)[C@H](C)NC(=O)[C@@H](NC(=O)[C@H](C)N)CSCc2cc3cc(c2)CSC[C@H](NC(=O)[C@@H]2CCCN2C(=O)[C@@H]2CCCN2C(=O)[C@H](CC(C)C)NC1=O)C(=O)N[C@@H](CCC(N)=O)C(=O)N1CCC[C@H]1C(=O)N[C@@H](CCCNC(=N)N)C(=O)N[C@H](C(=O)NCC(N)=O)CSC3,21.5
5,CC[C@H](C)[C@@H]1NC(=O)[C@H](C)NC(=O)[C@@H](NC(=O)[C@H](C)N)CSCc2cc3cc(c2)CSC[C@H](C(=O)NCC(N)=O)NC(=O)[C@H](CCCNC(=N)N)NC(=O)[C@@H]2CCCN2C(=O)[C@H](CCC(N)=O)NC(=O)[C@H](CSC3)NC(=O)[C@@H]2CCCN2C(=O)[C@@H]2CCCN2C(=O)[C@H](CC(C)C)NC1=O,21.5
6,CC(C)C[C@@H]1NC(=O)[C@H](CCC(N)=O)NC(=O)[C@H](CCCNC(=N)N)NC(=O)[C@@H](NC(=O)[C@H](C)N)CSCc2cc3cc(c2)CSC[C@H](NC(=O)[C@@H]2CCCN2C(=O)[C@@H]2CCCN2C1=O)C(=O)N[C@@H](C)C(=O)N[C@@H](CCC(=O)O)C(=O)N[C@@H](Cc1ccc(O)cc1)C(=O)N[C@@H](C(C)C)C(=O)N[C@H](C(=O)NCC(N)=O)CSC3,45.5
7,CC(C)C[C@@H]1NC(=O)[C@@H](NC(=O)[C@H](C)N)CSCc2cc3cc(c2)CSC[C@H](NC(=O)[C@@H]2CCCN2C(=O)[C@@H]2CCCN2C(=O)[C@H](CC(C)C)NC(=O)[C@H](CCC(N)=O)NC1=O)C(=O)N[C@@H](CO)C(=O)N[C@@H](CO)C(=O)N1CCC[C@H]1C(=O)N[C@H](C(=O)NCC(N)=O)CSC3 (H-ACLQLPPCSSPCG-NH2; linker 2-8-12 via TBMB),11.6
8,CC[C@H](C)[C@@H]1NC(=O)[C@H](CO)NC(=O)[C@H](CO)NC(=O)[C@@H]2CSCc3cc(cc(c3)CSC[C@@H](C(=O)NCC(N)=O)NC(=O)[C@@H]3CCCN3C(=O)[C@@H]3CCCN3C(=O)[C@H](CC(C)C)NC1=O)CSC[C@H](NC(=O)[C@H](C)N)C(=O)N[C@@H](CCSC)C(=O)N[C@@H](Cc1ccc(O)cc1)C(=O)N[C@@H](CCC(N)=O)C(=O)N[C@@H](C)C(=O)N[C@@H](C)C(=O)N[C@@H](CC(C)C)C(=O)N2 (H-ACMYQAALCSSILPPCG-NH2; linker 2-9-16 via TBMB),9.4
9,CC(C)C[C@@H]1NC(=O)[C@@H]2CCCN2C(=O)[C@@H](NC(=O)[C@H](C)N)CSCc2cc3cc(c2)CSC[C@H](NC(=O)[C@@H]2CCCN2C(=O)[C@@H]2CCCN2C(=O)[C@H](CC(C)C)NC1=O)C(=O)N[C@@H](C)C(=O)N[C@@H](CC(=O)O)C(=O)N[C@@H](CC(=O)O)C(=O)N[C@H](C(=O)NCC(N)=O)CSC3 (H-ACPLLPPCADDCG-NH2; linker 2-8-12 via TBMB),3
10,CC(C)C[C@@H]1NC(=O)[C@@H]2CCCN2C(=O)[C@@H](NC(=O)[C@H](C)N)CSCc2cc3cc(c2)CSC[C@H](NC(=O)[C@@H]2CCCN2C(=O)[C@@H]2CCCN2C(=O)[C@H](CC(C)C)NC1=O)C(=O)N[C@@H](Cc1cnc[nH]1)C(=O)N[C@@H](CC(C)C)C(=O)N1CCC[C@H]1C(=O)N[C@@H](CCC(N)=O)C(=O)N[C@H](C(=O)NCC(N)=O)CSC3 (H-ACPLLPPCHLPQCG-NH2; linker 2-8-13 via TBMB),9.3 to 13.3
11,CC(C)C[C@@H]1NC(=O)[C@H](CO)NC(=O)[C@@H]2CSCc3cc(cc(c3)CSC[C@H](NC(=O)[C@H](C)N)C(=O)N3CCC[C@H]3C(=O)N[C@@H](CC(C)C)C(=O)N[C@@H](CC(C)C)C(=O)N3CCC[C@H]3C(=O)N3CCC[C@H]3C(=O)N2)CSC[C@@H](C(=O)NCC(=O)O)NC(=O)[C@H](CC(=O)O)NC1=O (H-ACPLLPPCSLDCG-OH; linker 2-8-12 via TBMB),1.5
12,CC(C)C[C@@H]1NC(=O)[C@H](CCC(N)=O)NC(=O)[C@@H]2CCCN2C(=O)[C@@H](NC(=O)[C@H](C)N)CSCc2cccc(c2)CSC[C@@H](C(=O)NCC(N)=O)NC(=O)[C@@H]2CCCN2C(=O)[C@@H]2CCCN2C1=O (H-ACPQLPPCG-NH2; linker 2-8 via mXylylene),4.9
13,CC(C)C[C@@H]1NC(=O)[C@@H]2CSCc3cc(cc(c3)CSC[C@H](NC(=O)[C@H](C)N)C(=O)N3CCC[C@H]3C(=O)N[C@@H](CCC(N)=O)C(=O)N[C@@H](CC(C)C)C(=O)N3CCC[C@H]3C(=O)N3CCC[C@H]3C(=O)N2)CSC[C@@H](C(=O)NCC(N)=O)NC(=O)[C@@H]2CCCN2C(=O)[C@H](Cc2ccc(O)cc2)NC1=O (H-ACPQLPPCLYPCG-NH2; linker 2-8-12 via TBMB),7.4
14,CC(C)C[C@@H]1NC(=O)[C@H](CCC(N)=O)NC(=O)[C@@H]2CCCN2C(=O)[C@@H](NC(=O)[C@H](C)N)CSCc2cc3cc(c2)CSC[C@H](NC(=O)[C@@H]2CCCN2C(=O)[C@@H]2CCCN2C1=O)C(=O)N[C@@H](CCCNC(=N)N)C(=O)N[C@@H](C(C)C)C(=O)N[C@@H](CO)C(=O)N[C@H](C(=O)NCC(N)=O)CSC3 (H-ACPQLPPCRVSCG-NH2; linker 2-8-12 via TBMB),4.3
15,CC[C@H](C)[C@@H]1NC(=O)CNC(=O)[C@H](CCC(N)=O)NC(=O)[C@@H](NC(=O)[C@H](C)N)CSCc2cc3cc(c2)CSC[C@H](NC(=O)[C@@H]2CCCN2C(=O)[C@@H]2CCCN2C(=O)[C@H](CC(C)C)NC1=O)C(=O)NCC(=O)N[C@@H](CCCNC(=N)N)C(=O)NCC(=O)NCC(=O)NCC(=O)N[C@H](C(=O)NCC(N)=O)CSC3 (H-ACQGILPPCGRGGGCG-NH2; linker 2-9-15 via TBMB),42
16,CC[C@H](C)[C@@H]1NC(=O)CNC(=O)[C@H](CCC(N)=O)NC(=O)[C@@H](NC(=O)[C@H](C)N)CSCc2cc3cc(c2)CSC[C@H](NC(=O)[C@@H]2CCCN2C(=O)[C@@H]2CCCN2C(=O)[C@H](CC(C)C)NC1=O)C(=O)NCC(=O)N[C@@H](CCCNC(=N)N)C(=O)NCC(=O)NCC(=O)NCC(=O)NCC(=O)N[C@H](C(=O)NCC(N)=O)CSC3 (H-ACQGILPPCGRGGGGCG-NH2; linker 2-9-16 via TBMB),42
17,CC(C)C[C@@H]1NC(=O)[C@H](CCC(N)=O)NC(=O)[C@@H](NC(=O)[C@H](C)N)CSCc2cc3cc(c2)CSC[C@H](NC(=O)[C@@H]2CCCN2C(=O)[C@@H]2CCCN2C(=O)[C@H](CC(C)C)NC1=O)C(=O)N1CCC[C@H]1C(=O)N[C@@H](Cc1ccccc1)C(=O)N[C@@H](CC(N)=O)C(=O)N[C@H](C(=O)NCC(N)=O)CSC3 (H-ACQLLPPCPFNCG-NH2; linker 2-8-12 via TBMB),19.3
18,CC(C)C[C@@H]1NC(=O)[C@H](CCC(N)=O)NC(=O)[C@H](CCCNC(=N)N)NC(=O)[C@@H](NC(=O)[C@H](C)N)CSCc2cc3cc(c2)CSC[C@H](NC(=O)[C@@H]2CCCN2C(=O)[C@@H]2CCCN2C1=O)C(=O)N[C@@H](CO)C(=O)N[C@@H](Cc1ccccc1)C(=O)N[C@@H](CCC(=O)O)C(=O)N[C@H](C(=O)NCC(N)=O)CSC3 (H-ACRQLPPCSFECG-NH2; linker 2-8-12 via TBMB),11.6
19,CC(C)C[C@@H]1NC(=O)[C@H]([C@@H](C)O)NC(=O)[C@@H](NC(=O)[C@H](C)N)CSCc2cc3cc(c2)CSC[C@H](NC(=O)[C@@H]2CCCN2C(=O)[C@@H]2CCCN2C(=O)[C@H](CC(C)C)NC1=O)C(=O)N[C@@H]([C@@H](C)O)C(=O)N1CCC[C@H]1C(=O)N[C@@H](CC(=O)O)C(=O)N[C@@H](CCC(N)=O)C(=O)N[C@H](C(=O)NCC(N)=O)CSC3 (H-ACTLLPPCTPDQCG-NH2; linker 2-8-13 via TBMB),32.1
20,CC(C)C[C@@H]1NC(=O)[C@H](CCC(N)=O)NC(=O)[C@@H]2CCCN2C(=O)[C@@H]2CSCc3cc(cc(c3)CSC[C@@H](C(=O)NCC(=O)O)NC(=O)[C@@H]3CCCN3C(=O)[C@@H]3CCCN3C1=O)CSC[C@H](NC(=O)[C@H](C)N)C(=O)N[C@@H]([C@@H](C)O)C(=O)N[C@@H](CO)C(=O)N[C@@H](CCCNC(=N)N)C(=O)N2 (H-ACTSRCPQLPPCG-OH; linker 2-6-12 via TBMB),1.8
